In experiment [1] the test system is PC-12. Description: Induction of neurite outgrowth in rat PC12 cells at 10 ug/mL after 7 days. In kind it is functional, cell-based. The gist of the method:
(§1)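 Rat PC12 cells (ATCC CRL 1721) grown on collagen Type IV in RPMI 1640 with 10% heat-inactivated horse serum and 5% FBS, 37 °C, 5% CO₂. Seeded at 10,000 cells/well in collagen IV 96-well plates and allowed to adhere 24 h before compound. Tested in duplicate at final 100, 10 and 1 μg/mL; absolute EtOH as control. Neurite outgrowth and intercellular connections scored visually over 2 weeks.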

The next experiment deals with Escherichia coli. The experiment is described as follows: Antibacterial activity against Escherichia coli after 16 hrs. The class given is functional.
Another experiment deals with Bacillus subtilis. The experiment is described as follows: Antibacterial activity against Bacillus subtilis after 16 hrs. The class given is functional.
A further experiment deals with Saccharomyces cerevisiae. Description: Antifungal activity against Saccharomyces cerevisiae after 16 hrs. The class given is functional.
The test system of a further experiment is Jurkat. Description: Growth inhibition of human Jurkat T cells at 1 ug/mL after 24 hrs. In kind it is functional, cell-based. The procedure, abridged:
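Cells kept in RPMI 1640 with 10% FBS at 37 °C, 5% CO₂. Harvested, counted and seeded at 200,000 cells/well (1 mL) in 48-well plates, then compound added. After 24 h incubation the cells were pelleted, washed in PBS and lysed. Lysate relative fluorescence measured on a fluorometer.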

Experiment [2] has as its system PC-12. Description: Induction of neurite outgrowth in rat PC12 cells at 1 ug/mL after 6 days. The class given is functional, cell-based. The procedure, abridged: as §1
Experiment [3] concerns PC-12. Description: Induction of neurite outgrowth in rat PC12 cells assessed as neural extensions at 1 ug/mL after 5 days. The class given is functional, cell-based. The gist of the method: as §1

Converted amounts (≈) assume the structure as drawn. The source made the active and inactive calls. The calls are words filed in the database; no cut-off is given here.

Regarding `CN(C)c1ccc(C2CC(c3ccc4ccccc4c3)=CC=C2C=O)cc1` (centres undefined), in the experiment with PC-12 [1], the outcome was Active. Besides, the MIC with Escherichia coli, against Bacillus subtilis and in the experiment with Saccharomyces cerevisiae was > 100 mg/L in each case.
`CN(C)c1ccc(C2CC(c3ccc(Cl)s3)=CC=C2C=O)cc1` (centres undefined): the minimal inhibitory concentration (MIC) in the experiment on Escherichia coli, against Bacillus subtilis and in the experiment on Saccharomyces cerevisiae was > 100 mg/L each time. Moreover, the result in the experiment with Jurkat was Active.
As to `O=CC1=CC=C(c2ccc3c(c2)Cc2ccccc2-3)CC1c1ccc([N+](=O)[O-])cc1` (centres undefined), the minimal inhibitory concentration (MIC) against Escherichia coli, with Bacillus subtilis and against Saccharomyces cerevisiae was > 100 mg/L each time. Also, the outcome with Jurkat was Active.
For `O=CC1=CC=C(c2ccc(-c3ccccc3)cc2)CC1c1ccc([N+](=O)[O-])cc1` (centres undefined), the MIC with Escherichia coli, with Bacillus subtilis and against Saccharomyces cerevisiae was > 100 mg/L throughout. Moreover, in the experiment on Jurkat, the result was Active.
Consider `CC1C(c2cccs2)=CC=C(C=O)C1c1ccc(N(C)C)cc1` (centres undefined), for which the MIC in the experiment with Escherichia coli, in the experiment with Bacillus subtilis and with Saccharomyces cerevisiae was > 100 mg/L in each case.
With `CC1=CC=C(C=O)C(C)(c2ccc(-c3ccccc3)cc2)C1` (centres undefined), the MIC in the experiment on Escherichia coli, in the experiment on Bacillus subtilis and in the experiment with Saccharomyces cerevisiae was > 100 mg/L throughout.
For the molecule `CC1(c2ccc(Cl)s2)CC(c2ccc(Cl)s2)=CC=C1C=O` (centres undefined), the MIC with Escherichia coli, in the experiment on Bacillus subtilis and in the experiment with Saccharomyces cerevisiae was > 100 mg/L each time.
With `O=CC1=CC=C(c2ccc3ccccc3c2)CC1c1ccccc1` (centres undefined), the MIC in the experiment with Escherichia coli, in the experiment on Bacillus subtilis and against Saccharomyces cerevisiae was > 100 mg/L in each case.
On to `Cc1ccc(C2=CC=C(C=O)C(c3ccc([N+](=O)[O-])cc3)C2)o1` (centres undefined), for which the MIC with Escherichia coli, against Bacillus subtilis and in the experiment on Saccharomyces cerevisiae was > 100 mg/L in each case.
For the molecule `CN(C)c1ccc(C2CC(c3ccccc3)=CC=C2C=O)cc1` (centres undefined), the MIC against Escherichia coli, in the experiment on Bacillus subtilis and with Saccharomyces cerevisiae was > 100 mg/L throughout.
Turning to `CC(C)=CCC/C(C)=C/C[C@H]1C(C)=CC=C(C=O)[C@H]1c1ccccc1`, the MIC against Escherichia coli, in the experiment on Bacillus subtilis and with Saccharomyces cerevisiae was > 100 mg/L in each case.
`CC(C)=CCCC1=CC=C(C=O)C(C)(CCC=C(C)C)C1` (centres undefined): the MIC with Escherichia coli, in the experiment with Bacillus subtilis and in the experiment on Saccharomyces cerevisiae was > 100 mg/L each time.
As to `CC(C)=CC[C@@H]1C(C)=CC=C(C=O)[C@H]1c1ccc(N(C)C)cc1`, the MIC against Escherichia coli, against Bacillus subtilis and in the experiment with Saccharomyces cerevisiae was > 100 mg/L in each case.
On to `CC(C)=CC[C@H]1C(C)=CC=C(C=O)[C@H]1c1ccc([N+](=O)[O-])cc1`, for which the MIC (as a rule, the lowest concentration found to suppress growth) against Escherichia coli was > 100 mg/L; in the experiment on Bacillus subtilis, 10 mg/L (≈ 32.1 µM); in the experiment on Saccharomyces cerevisiae, > 100 mg/L.
For the molecule `O=CC1=CC=C(c2ccc3ccccc3c2)CC1c1ccc([N+](=O)[O-])cc1` (centres undefined), the minimum inhibitory concentration (MIC) with Escherichia coli, in the experiment on Bacillus subtilis and with Saccharomyces cerevisiae was > 100 mg/L each time.
Take `CC1=C(/C=C/C(C)=C/C=C/C2=CC=C(C=O)C(c3ccc([N+](=O)[O-])cc3)C2)C(C)(C)CCC1` (centres undefined): the MIC against Escherichia coli, against Bacillus subtilis and in the experiment with Saccharomyces cerevisiae was > 100 mg/L throughout.
For the molecule `CC(C)=CCCc1ccc(C=O)c(-c2ccccc2)c1`, the MIC in the experiment on Escherichia coli, in the experiment on Bacillus subtilis and in the experiment with Saccharomyces cerevisiae was > 100 mg/L each time.
`O=CC1=CC=C(c2ccc(-c3ccccc3)cc2)CC1`: the MIC against Escherichia coli, against Bacillus subtilis and in the experiment with Saccharomyces cerevisiae was > 100 mg/L each time.
In the case of `Cc1ccc(C2(C)CC(c3ccc(-c4ccccc4)cc3)=CC=C2C=O)o1` (centres undefined), the result in the experiment on PC-12 [2], in the experiment on PC-12 [3] and in the experiment on Jurkat was Active. The MIC against Escherichia coli, in the experiment on Bacillus subtilis and against Saccharomyces cerevisiae was > 100 mg/L in each case.
Turning to `CC1C(c2cccs2)=CC=C(C=O)C1c1ccc([N+](=O)[O-])cc1` (centres undefined), the MIC in the experiment on Escherichia coli, with Bacillus subtilis and with Saccharomyces cerevisiae was > 100 mg/L in each case.
`Cc1ccc(C2=CC=C(C=O)C(C)(C)C2)o1`: the minimum inhibitory concentration (MIC) against Escherichia coli, against Bacillus subtilis and against Saccharomyces cerevisiae was > 100 mg/L throughout.
In the case of `CC1(c2ccccc2)CC(c2ccccc2)=CC=C1C=O` (centres undefined), the MIC against Escherichia coli, in the experiment with Bacillus subtilis and in the experiment with Saccharomyces cerevisiae was > 100 mg/L throughout.
On to `CC1(c2ccc(-c3ccccc3)cc2)CC(c2ccc(-c3ccccc3)cc2)=CC=C1C=O` (centres undefined), for which the MIC with Escherichia coli, against Bacillus subtilis and against Saccharomyces cerevisiae was > 100 mg/L in each case.
Consider `O=Cc1ccc(-c2ccccc2)cc1-c1ccc([N+](=O)[O-])cc1`, for which the MIC in the experiment on Escherichia coli, with Bacillus subtilis and in the experiment with Saccharomyces cerevisiae was > 100 mg/L throughout.
As to `CC1(c2ccc3c(c2)Cc2ccccc2-3)CC(c2ccc3c(c2)Cc2ccccc2-3)=CC=C1C=O` (centres undefined), the minimum inhibitory concentration (MIC) against Escherichia coli, in the experiment with Bacillus subtilis and against Saccharomyces cerevisiae was > 100 mg/L in each case.
With `CC1=C(/C=C/C2=CC=C(C=O)C(c3ccccc3)C2)C(C)(C)CCC1` (centres undefined), the minimal inhibitory concentration (MIC) against Escherichia coli, in the experiment with Bacillus subtilis and in the experiment on Saccharomyces cerevisiae was > 100 mg/L each time.
With `CCCCC[C@H]1C(C)=CC=C(C=O)[C@H]1c1ccccc1`, the MIC against Escherichia coli, in the experiment on Bacillus subtilis and in the experiment with Saccharomyces cerevisiae was > 100 mg/L throughout.
With `CC1(c2cccs2)CC(c2cccs2)=CC=C1C=O` (centres undefined), the MIC against Escherichia coli, against Bacillus subtilis and against Saccharomyces cerevisiae was > 100 mg/L each time.
With `CC1=CC=C(C=O)C(C)(C)C1`, the MIC with Escherichia coli, in the experiment on Bacillus subtilis and in the experiment on Saccharomyces cerevisiae was > 100 mg/L each time.

The record behind these values is ChEMBL document CHEMBL1156621, “Synthesis and cellular effects of cycloterpenals: cyclohexadienal-based activators of neurite outgrowth” (2008).
